Holding throughout (format): functional
The subject of assay [1] is Hep293TT. The experiment in a line: Antiproliferative activity against human Hep293TT cells assessed as growth inhibition after 48 hrs by sulforhodamine B assay. An outline of the steps:
(§1)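 A-673, SJCRH30 and Hep293TT cells in RPMI-1640 with 5% FBS and 0.5% gentamycin at 37 °C, 5% CO2, seeded at 4000–6000 cells/well and adhered overnight. DMSO solutions added to triplicate wells (0.5% v/v DMSO final) for 48 h. Medium removed, cells fixed with 10% TCA, SRB absorbance compared with vehicle and time-0 plates. TGI from nonlinear regression; n = 3, mean ± SEM.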

The nature of assay [2]: Antiproliferative activity against human D283 cells assessed as growth inhibition after 48 hrs by sulforhodamine B assay. The conditions noted are these: D283, 48 h. An outline of the steps:
(§2)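 D283 medulloblastoma cells grown in IMEM with 5% FBS and 0.3% gentamycin at 37 °C, 5% CO2, plated at 4000–6000 cells/well overnight. Compound in DMSO (0.5% v/v final), triplicate wells, 48 h. Because cells adhere poorly, 20% TCA added directly to the medium for fixation. SRB absorbance referenced to vehicle and time-0 plates; TGI by nonlinear regression, n = 3, mean ± SEM.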
(The SRB assay estimates cell density from bound dye.)

Assay [3] in a line: Antiproliferative activity against human SJCRH30 cells assessed as growth inhibition after 48 hrs by sulforhodamine B assay. The gist of the method: as §1
Assay [4] has as its system A673. The experiment in a line: Antiproliferative activity against human A673 cells assessed as growth inhibition after 48 hrs by sulforhodamine B assay. The conditions noted are these: A673, 48 h. The gist of the method: as §1
The nature of assay [5]: Antiproliferative activity against human D283 cells assessed as growth inhibition after 48 hrs by sulforhodamine B assay relative to control. To be noted: D283, 48 h. An outline of the steps: as §2
A short description of assay [6]: Antiproliferative activity against human SJCRH30 cells assessed as growth inhibition after 48 hrs by sulforhodamine B assay relative to control. The gist of the method: as §1
In assay [7] the test system is A673. The experiment in a line: Antiproliferative activity against human A673 cells assessed as growth inhibition after 48 hrs by sulforhodamine B assay relative to control. The conditions noted are these: A673, 48 h. An outline of the steps: as §1
Assay [8] relates to Hep293TT. Kind of assay: Antiproliferative activity against human Hep293TT cells assessed as growth inhibition after 48 hrs by sulforhodamine B assay relative to control. An outline of the steps: as §1

A word on the TGI: it is the concentration giving total growth inhibition. With `CCC1=C[C@@H]2CN(C1)Cc1c([nH]c3ccccc13)[C@@](C(=O)OC)(c1cc3c(cc1OC)N(C)[C@H]1[C@@](O)(C(=O)OC)[C@H](OC(C)=O)[C@]4(CC)C=CCN5CC[C@]31[C@@H]54)C2` [VINORELBINE], the TGI stood at 80 nM in assay [1], 80 nM in assay [2], 6 nM in assay [3] and 6 nM in assay [4].
Take `C=CC(=C)CCC1(C)C(C)CC(O)C23C(=C[C@H](OC(=O)CC)CC12)[C@@H](OC(C)=O)O[C@H]3OC(C)=O` (some centres undefined): the Emax in assay [5], in assay [6], in assay [7] and in assay [8] was 100% each time. In addition, the TGI in assay [1] came to 300 nM; in assay [2] it was 500 nM; in assay [3], 360 nM; in assay [4], 900 nM.
For the compound `C=CC(=C)CCC1(C)C(C)CC(=O)C23C(=C[C@H](OC(=O)/C(C)=C\C)CC12)[C@@H](OC(C)=O)O[C@H]3OC(C)=O` (some centres undefined), the Emax in assay [5], in assay [6], in assay [7] and in assay [8] was 100% in each case. The TGI in assay [1] amounted to 1800 nM; in assay [2], 2000 nM; in assay [3] it was 1900 nM; in assay [4], 3100 nM.
As for `C=CC(=C)CCC1(C)C(C)CC(=O)C23C(=C[C@H](OC(=O)CC)CC12)[C@@H](OC(C)=O)O[C@H]3OC(C)=O` (some centres undefined), the Emax in assay [5], in assay [6], in assay [7] and in assay [8] was 100% each time. In addition, the TGI worked out at 1000 nM in assay [1], 700 nM in assay [2], 520 nM in assay [3] and 1100 nM in assay [4].
In the case of `C=CC(=C)CCC1(C)C(C)CC(=O)C23C(=C[C@H](OC(=O)C(C)C)CC12)[C@@H](OC(C)=O)O[C@H]3OC(C)=O` (some centres undefined), the Emax in assay [5], in assay [6], in assay [7] and in assay [8] was 100% throughout. Besides, the TGI in assay [1] worked out at 3200 nM; in assay [2], 2300 nM; in assay [3], 2300 nM; in assay [4] it was 4100 nM.
Consider `C=CC(=C)CCC1(C)C(C)CC(=O)C23C(=C[C@H](OC(=O)CC(C)C)CC12)[C@@H](OC(C)=O)O[C@H]3OC(C)=O` (some centres undefined), for which the Emax in assay [5], in assay [6], in assay [7] and in assay [8] was 100% in each case. The TGI stood at 1000 nM in assay [1], 660 nM in assay [2], 670 nM in assay [3] and 1100 nM in assay [4].
For `C=CC(=C)CCC1(C)C(C)CC(=O)C23C(=C[C@H](OC(=O)[C@@H](C)CC)CC12)[C@@H](OC(C)=O)O[C@H]3OC(C)=O` (some centres undefined), the Emax in assay [5], in assay [6], in assay [7] and in assay [8] was 100% in each case. The concentration for total growth inhibition (TGI) came out at 800 nM in assay [1], 660 nM in assay [2], 730 nM in assay [3] and 1200 nM in assay [4].
For `C=CC(=C)CCC1(C)C(C)CC(O)C23C(=C[C@H](OC(=O)CC(C)C)CC12)[C@@H](OC(C)=O)O[C@H]3OC(C)=O` (some centres undefined), the Emax in assay [5], in assay [6], in assay [7] and in assay [8] was 100% throughout. The TGI in assay [1] amounted to 220 nM; in assay [2], 360 nM; in assay [3] it was 340 nM; in assay [4], 700 nM.
For `C=CC(=C)CCC1(C)C(C)CC(O)C23C(=C[C@H](OC(=O)/C(C)=C\C)CC12)[C@@H](OC(C)=O)O[C@H]3OC(C)=O` (some centres undefined), the Emax in assay [5], in assay [6], in assay [7] and in assay [8] was 100% in each case. Moreover, the TGI was 280 nM in assay [1], 700 nM in assay [2], 440 nM in assay [3] and 1000 nM in assay [4].
Take `C=CC(=C)CCC1(C)C(C)CC(O)C23C(=C[C@H](OC(=O)[C@@H](C)CC)CC12)[C@@H](OC(C)=O)O[C@H]3OC(C)=O` (some centres undefined): the Emax in assay [5], in assay [6], in assay [7] and in assay [8] was 100% throughout. Also, the TGI in assay [1] came to 600 nM; in assay [2], 1100 nM; in assay [3], 800 nM; in assay [4], 1700 nM.
On to `C=CC(=C)CCC1(C)C(C)CC(=O)C23C(=C[C@H](OC(=O)CCC)CC12)[C@@H](OC(C)=O)O[C@H]3OC(C)=O` (some centres undefined), for which the Emax in assay [5], in assay [6], in assay [7] and in assay [8] was 100% throughout. For the same compound, the TGI in assay [1] came out at 900 nM; in assay [2], 600 nM; in assay [3] it was 500 nM; in assay [4] it was 1000 nM.

Source of the values: ChEMBL document CHEMBL4480434, “Anacolosins A-F and Corymbulosins X and Y, Clerodane Diterpenes from Anacolosa clarkii Exhibiting Cytotoxicity toward Pediatric Cancer Cell Lines” (2019).
